Experimental data as given in ChEMBL document CHEMBL4715693, “Synthesis and antiviral properties of novel indole-based thiosemicarbazides and 4-thiazolidinones” (Bioorg Med Chem, 2016).
Values after ≈ are worked out from the molar mass of the structure shown.

How the values were obtained:
[1] = test system: Human immunodeficiency virus 1; assay: Antiviral activity against Human immunodeficiency virus 1 infected in human MT4 cells assessed as reduction in virus-induced cytopathic effect incubated for 3 to 6 days by light microscopic analysis; format: functional, organism-based; details: Human immunodeficiency virus 1, MT4
Feline coronavirus = assay: Antiviral activity against Feline coronavirus infected in cat CRFK cells assessed as reduction in virus-induced cytopathic effect incubated for 3 to 6 days by light microscopic analysis; format: functional, organism-based; details: Alphacoronavirus 1, CRFK
[2] = test system: Respiratory syncytial virus; assay: Antiviral activity against Respiratory syncytial virus infected in human HeLa cells assessed as reduction in virus-induced cytopathic effect incubated for 3 to 6 days by light microscopic analysis; format: functional, organism-based
Outline: (§1)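 CPE reduction assay: virus and serial compound dilutions added together to subconfluent HeLa (vesicular stomatitis, Coxsackie B4, respiratory syncytial) or Vero (Coxsackie B4, Sindbis, Punta Toro) cultures. Incubated 3–6 days at 37 °C. […] Mean ± SEM of three independent tests.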

Coxsackievirus B4 [3] = assay: Antiviral activity against Human coxsackievirus B4 infected in African green monkey Vero cells assessed as reduction in virus-induced cytopathic effect incubated for 3 to 6 days by light microscopic analysis; format: functional, organism-based; details: Enterovirus B; outline: as §1
[4] = test system: Mammalian orthoreovirus 1; assay: Antiviral activity against Mammalian orthoreovirus 1 infected in African green monkey Vero cells assessed as reduction in virus-induced cytopathic effect incubated for 3 to 6 days by light microscopic analysis; format: functional, organism-based; details: Mammalian orthoreovirus 1, Vero
Punta Toro virus = assay: Antiviral activity against Punta Toro virus infected in African green monkey Vero cells assessed as reduction in virus-induced cytopathic effect incubated for 3 to 6 days by light microscopic analysis; format: functional, organism-based; outline: as §1
Influenza A virus = assay: Antiviral activity against influenza A virus infected in dog MDCK cells assessed as reduction in virus-induced cytopathic effect incubated for 3 to 6 days by light microscopic analysis; format: functional, organism-based
Outline: (§2)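 MDCK cells, subconfluent, received influenza A or B virus together with serial compound dilutions. Incubated 3–6 days at 35 °C.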

Vaccinia virus = assay: Antiviral activity against Vaccinia virus infected in human HEL cells assessed as reduction in virus-induced cytopathic effect incubated for 3 to 6 days by light microscopic analysis; format: functional, organism-based; details: Orthopoxvirus vaccinia
Sindbis virus = assay: Antiviral activity against Sindbis virus infected in African green monkey Vero cells assessed as reduction in virus-induced cytopathic effect incubated for 3 to 6 days by light microscopic analysis; format: functional, organism-based; outline: as §1
[5] = test system: Vesicular stomatitis virus; assay: Antiviral activity against Vesicular stomatitis virus infected in human HeLa cells assessed as reduction in virus-induced cytopathic effect incubated for 3 to 6 days by light microscopic analysis; format: functional, organism-based
Outline: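 CPE reduction assay: virus and serial compound dilutions added together to subconfluent HeLa (vesicular stomatitis, Coxsackie B4, respiratory syncytial) or Vero (Coxsackie B4, Sindbis, Punta Toro) cultures. Incubated 3–6 days at 37 °C. Mean ± SEM of three independent tests.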

Influenza B virus = assay: Antiviral activity against influenza B virus infected in dog MDCK cells assessed as reduction in virus-induced cytopathic effect incubated for 3 to 6 days by light microscopic analysis; format: functional, organism-based; outline: as §2
[6] = Cytotoxicity against cat CRFK cells assessed as reduction in cell viability incubated for 3 to 6 days by MTS assay; format: cell-based, Felis catus; details: time 3-6 day
Outline: (§3)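 CRFK or MT4 cells were exposed to serial compound dilutions alongside the antiviral assays for 3–6 days at 37 °C.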

[7] = test system: Human immunodeficiency virus 2; assay: Antiviral activity against Human immunodeficiency virus 2 infected in human MT4 cells assessed as reduction in virus-induced cytopathic effect incubated for 3 to 6 days by light microscopic analysis; format: functional, organism-based; details: Human immunodeficiency virus 2, MT4
Human respirovirus 3 = assay: Antiviral activity against Human parainfluenza virus 3 infected in African green monkey Vero cells assessed as reduction in virus-induced cytopathic effect incubated for 3 to 6 days by light microscopic analysis; format: functional, organism-based; details: Human respirovirus 3, Vero
Coxsackievirus B4 [8] = assay: Antiviral activity against Human coxsackievirus B4 infected in human HeLa cells assessed as reduction in virus-induced cytopathic effect incubated for 3 to 6 days by light microscopic analysis; format: functional, organism-based; details: Enterovirus B; outline: as §1
Human alphaherpesvirus 1 = assay: Antiviral activity against Herpes simplex virus 1 infected in human HEL cells assessed as reduction in virus-induced cytopathic effect incubated for 3 to 6 days by light microscopic analysis; format: functional, cell-based; details: Human alphaherpesvirus 1, HEL
MT4 = assay: Cytotoxicity against human MT4 cells assessed as reduction in cell viability incubated for 3 to 6 days by MTS assay; format: cell-based; details: time 3-6 day; outline: as §3
Human alphaherpesvirus 2 = assay: Antiviral activity against Herpes simplex virus 2 infected in human HEL cells assessed as reduction in virus-induced cytopathic effect incubated for 3 to 6 days by light microscopic analysis; format: functional, cell-based; details: Human alphaherpesvirus 2, HEL
[9] = Cytotoxicity against human HEL cells assessed as changes in cell morphology incubated for 3 to 6 days by light microscopy; format: cell-based; details: time 3-6 day
Outline: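 Human embryonic lung fibroblasts incubated with serial compound dilutions alongside the antiviral assays, 37 °C, 3–6 days. Morphology inspected by light microscopy; minimal cytotoxic concentration taken as lowest concentration giving minimal morphological change.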

Felid alphaherpesvirus 1 = assay: Antiviral activity against Feline herpesvirus infected in cat CRFK cells assessed as reduction in virus-induced cytopathic effect incubated for 3 to 6 days by light microscopic analysis; format: functional, organism-based; details: Felid alphaherpesvirus 1, CRFK
[10] = Cytotoxicity against human HeLa cells assessed as changes in cell morphology incubated for 3 to 6 days by light microscopic analysis; format: cell-based; details: time 3-6 day
Outline: (§4)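 Uninfected subconfluent cells (Vero or HeLa, as named) exposed to serial compound dilutions in parallel with the CPE assays, 37 °C, 3–6 days. Cell morphology examined by light microscopy; MCC = minimal concentration causing microscopically detectable changes in morphology.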

[11] = Cytotoxicity against African green monkey Vero cells assessed as changes in cell morphology incubated for 3 to 6 days by light microscopy; format: cell-based; details: chlorocebus sabaeus, time 3-6 day; outline: as §4
[12] = Cytotoxicity against dog MDCK cells assessed as changes in cell morphology incubated for 3 to 6 days by light microscopy; format: cell-based, Canis lupus familiaris; details: time 3-6 day

SMILES | EC50 [1] [µg/mL] | EC50 (Feline coronavirus) | EC50 [2] | EC50 (Coxsackievirus B4 [3]) | EC50 [4] | EC50 (Punta Toro virus) [µg/mL] | EC50 (Influenza A virus; Influenza A virus, MDCK) [µg/mL] | EC50 (Vaccinia virus) | EC50 (Sindbis virus) [µg/mL] | EC50 [5] [µg/mL] | EC50 (Influenza B virus) [µg/mL] | CC50 ([6]; crfk) [µg/mL] | EC50 [7] [µg/mL] | EC50 (Human respirovirus 3) | EC50 (Coxsackievirus B4 [8]) | EC50 (Human alphaherpesvirus 1) [µg/mL] | CC50 (MT4) [µg/mL] | EC50 (Human alphaherpesvirus 2) [µg/mL] | MCC [9] | EC50 (Felid alphaherpesvirus 1) | further results
CCCN1C(=O)CS/C1=N\NC(=O)c1[nH]c2ccc(F)cc2c1-c1ccccc1 | > 100 | > 100 µg/mL | > 100 µg/mL | > 100 µg/mL | > 100 µg/mL | > 100 | > 100 | > 100 µg/mL | > 100 | > 100 | > 100 | > 100 | > 100 | > 100 µg/mL | > 100 µg/mL | > 100 | > 125 | > 100 | > 100 µg/mL | > 100 µg/mL | –
CCCCNC(=S)NNC(=O)c1[nH]c2ccc(F)cc2c1-c1ccccc1 | > 100 | > 100 µg/mL | > 100 µg/mL | > 100 µg/mL | > 100 µg/mL | > 100 | > 100 | > 100 µg/mL | > 100 | > 100 | > 100 | 1.4 | > 100 | > 100 µg/mL | > 100 µg/mL | > 100 | 11 (≈ 28.6 µM) | > 100 | > 10 µg/mL | > 100 µg/mL | MCC [10]: 4 µg/mL; MCC [11]: 10 µg/mL; MCC [12]: 10 µg/mL
C=CCN1C(=O)CS/C1=N\NC(=O)c1[nH]c2ccc(F)cc2c1-c1ccccc1 | > 100 | > 100 µg/mL | > 100 µg/mL | > 100 µg/mL | > 100 µg/mL | > 100 | > 100 | > 100 µg/mL | > 100 | > 100 | > 100 | > 100 | > 100 | > 100 µg/mL | > 100 µg/mL | > 100 | > 125 | > 100 | > 100 µg/mL | > 100 µg/mL | –
O=c1[nH]c(=O)n([C@H]2C[C@H](O)[C@@H](CO)O2)cc1/C=C/Br [BRIVUDINE] | – | – | – | – | – | – | – | 22 µM | – | – | – | – | – | – | – | – | – | – | – | – | –
Nc1nc2c(ncn2COC(CO)CO)c(=O)[nH]1 [GANCICLOVIR] | – | > 100 µM | – | – | – | – | – | > 100 µM | – | – | – | – | – | – | – | – | – | – | > 100 µM | 7.4 µM | CC50 ([6]; CRFK cells, read-out: CC50): > 100 µM
NC(=O)c1ncn([C@@H]2O[C@H](CO)[C@@H](O)[C@H]2O)n1 [RIBAVIRIN] | – | – | 15 µM | > 250 µM | > 250 µM | – | – | – | – | – | – | – | – | > 250 µM | 61 µM | – | – | – | > 250 µM | – | MCC [10]: > 250 µM; MCC [11]: > 250 µM; EC50 (Influenza A virus; mdck): 8.9 µM
Cc1cn([C@H]2C[C@H](N=[N+]=[N-])[C@@H](CO)O2)c(=O)[nH]c1=O [ZIDOVUDINE] | – | – | – | – | – | – | – | – | – | – | – | – | – | – | – | – | > 25 | – | – | – | –
